# Data as given in ChEMBL document CHEMBL2040734, “Benzothiazoles: search for anticancer agents” (2012).
# Experiments:
# Format in all cases: functional
# COLO 205 = test: Growth inhibition of human COLO205 cells after 48 hrs by sulforhodamine B assay; settings: COLO 205, 48 h; for CC50: read-out: LC50 (the source's name)
# In short: (§1)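 Cells were in RPMI 1640 with 5% FBS and pre-incubated 24 h. Read-out was TCA fixation, SRB staining and absorbance at 515 nm. GI50 was the concentration where [(Ti−Tz)/(C−Tz)]×100 = 50, taken from log concentration vs % growth curves. It is given as ">" the top concentration when not reached.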
# MDA-MB-468 [1] = test: Cytotoxicity against human MDA-MB-468 cells assessed as cell growth at 100 uM after 48 hrs by sulforhodamine B assay; settings: MDA-MB-468, 48 h, read-out: Activity
# SNB-75 = test: Cytotoxicity against human SNB75 cells assessed as cell growth at 0.1 uM after 48 hrs by sulforhodamine B assay; settings: SNB-75, 48 h, read-out: Activity
# NCI/ADR-RES = test: Cytotoxicity against human NCI/ADR-RES cells assessed as cell growth at 10 uM after 48 hrs by sulforhodamine B assay; settings: read-out: Activity
# SF-539 [2] = test: Cytotoxicity against human SF539 cells assessed as cell growth at 1 uM after 48 hrs by sulforhodamine B assay; settings: SF-539, 48 h, read-out: Activity
# HCT-15 = test: Growth inhibition of human HCT15 cells after 48 hrs by sulforhodamine B assay; settings: HCT-15, 48 h
# In short: (§2)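 Adherent NCI-60 lines were grown in RPMI 1640 with 5% FBS and 2 mM L-glutamine, plated at 5000–40,000 cells/well and preincubated 24 h. They were then exposed to five concentrations (0.01–100 µM, from a DMSO stock) for 48 h at 37 °C, 5% CO2. Cells were fixed with cold TCA (10% final, 60 min, 4 °C) and stained with 0.4% SRB. Dye was solubilized in 10 mM Tris base and A515 read. GI50 was derived from time-zero, control and treated absorbances.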
# SK-MEL-2 = test: Cytotoxicity against human SK-MEL-2 cells assessed as cell growth at 100 uM after 48 hrs by sulforhodamine B assay; settings: SK-MEL-2, 48 h, read-out: Activity
# OVCAR-4 [3] = test: Growth inhibition of human OVCAR4 cells after 48 hrs by sulforhodamine B assay; settings: OVCAR-4, 48 h; in short: as §2
# HOP-62 = test: Growth inhibition of human HOP62 cells after 48 hrs by sulforhodamine B assay; settings: HOP-62, 48 h; for CC50: read-out: LC50 (the source's name); in short: as §2
# U-251 = test: Growth inhibition of human U251 cells after 48 hrs by sulforhodamine B assay; settings: U-251, 48 h; in short: as §2
# MCF7 = test: Cytotoxicity against human MCF7 cells assessed as cell growth at 1 uM after 48 hrs by sulforhodamine B assay; settings: MCF7, 48 h, read-out: Activity
# SF-539 [4] = test: Cytotoxicity against human SF539 cells assessed as cell growth at 0.1 uM after 48 hrs by sulforhodamine B assay; settings: SF-539, 48 h, read-out: Activity
# ACHN [5] = test: Cytotoxicity against human ACHN cells assessed as cell growth at 10 uM after 48 hrs by sulforhodamine B assay; settings: read-out: Activity
# In short: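 NCI-60 five-dose screen. Cells were grown in RPMI 1640 with 5% FBS and 2 mM L-glutamine and preincubated 24 h. Compound (DMSO stock) was tested at 0.01, 0.1, 1, 10 and 100 µM for 48 h at 37 °C. Cells were fixed in situ with cold TCA (final 10%) and stained with 0.4% SRB. A515 was read, and percent growth was calculated against time-zero and control plates.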
# CCRF-CEM [6] = test: Cytotoxicity against human CCRF-CEM cells assessed as cell growth at 1 uM after 48 hrs by sulforhodamine B assay; settings: read-out: Activity
# In short: (§3)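 CCRF-CEM suspension leukemia cells in RPMI 1640 with 5% FBS and 2 mM L-glutamine, plated 24 h before dosing. Five concentrations (0.01–100 µM) were applied from a DMSO stock for 48 h at 37 °C. Settled cells were fixed with 80% TCA (final 16%) and stained with SRB, with read-out at 515 nm. Percent growth was derived from time-zero and control absorbances.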
# OVCAR-4 [7] = test: Cytotoxicity against human OVCAR4 cells assessed as cell growth at 1 uM after 48 hrs by sulforhodamine B assay; settings: OVCAR-4, 48 h, read-out: Activity
# A498 = test: Cytotoxicity against human A498 cells assessed as cell growth at 10 '-5 M after 48 hrs by sulforhodamine B assay; settings: A498, 48 h, read-out: Activity
# In short: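 Primary NCI-60 single-dose screen at 10 µM. Cells were grown in RPMI 1640 with 5% FBS and 2 mM L-glutamine and plated 24 h before drug addition. Compound was solubilized in DMSO, then exposed for 48 h at 37 °C under 5% CO2. Cells were TCA-fixed and stained with SRB, and absorbance was read at 515 nm. Growth was expressed relative to time-zero and untreated controls.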
# M14 = test: Growth inhibition of human M14 cells after 48 hrs by sulforhodamine B assay; settings: M14, 48 h; in short: as §2
# IGROV-1 = test: Cytotoxicity against human IGROV1 cells assessed as cell growth at 0.01 uM after 48 hrs by sulforhodamine B assay; settings: IGROV-1, 48 h, read-out: Activity
# OVCAR-8 [8] = test: Cytotoxicity against human OVCAR8 cells assessed as cell growth at 0.01 uM after 48 hrs by sulforhodamine B assay; settings: OVCAR-8, 48 h, read-out: Activity
# ACHN [9] = test: Growth inhibition of human ACHN cells after 48 hrs by sulforhodamine B assay; settings: for CC50: read-out: LC50 (the source's name); in short: as §1
# CCRF-CEM [10] = test: Cytotoxicity against human CCRF-CEM cells at 0.01 uM after 48 hrs by sulforhodamine B assay; in short: as §3
# MDA-MB-468 [11] = test: Cytotoxicity against human MDA-MB-468 cells assessed as cell growth at 10 '-5 M after 48 hrs by sulforhodamine B assay; settings: MDA-MB-468, 48 h, read-out: Activity
# SW-620 = test: Cytotoxicity against human SW620 cells assessed as cell growth at 10 uM after 48 hrs by sulforhodamine B assay; settings: SW-620, 48 h, read-out: Activity
# OVCAR-3 = test: Cytotoxicity against human OVCAR3 cells assessed as cell growth at 10 uM after 48 hrs by sulforhodamine B assay; settings: OVCAR-3, 48 h, read-out: Activity
# MOLT-4 = test: Cytotoxicity against human MOLT4 cells assessed as cell growth at 1 uM after 48 hrs by sulforhodamine B assay; settings: MOLT-4, 48 h, read-out: Activity
# SK-MEL-5 = test: Growth inhibition of human SK-MEL-5 cells after 48 hrs by sulforhodamine B assay; settings: SK-MEL-5, 48 h; in short: as §2
# OVCAR-8 [12] = test: Cytotoxicity against human OVCAR8 cells assessed as cell growth at 100 uM after 48 hrs by sulforhodamine B assay; settings: OVCAR-8, 48 h, read-out: Activity
compound,measurement,setting,value
Cc1ccc2nc(Nc3c(C)cccc3C)sc2c1,TGI,COLO 205,> 100000 nM
same,CC50,COLO 205,> 100 µM
same,growth at 100 µM,MDA-MB-468 [1],27%
same,growth at 0.1 µM,SNB-75,61%
same,growth at 10 µM,NCI/ADR-RES,22%
same,growth at 1 µM,SF-539 [2],76%
same,GI50,HCT-15,920 nM
same,LC50,HCT-15,> 100 µM
same,TGI,HCT-15,> 100000 nM
same,growth at 100 µM,SK-MEL-2,53%
same,GI50,OVCAR-4 [3],> 100000 nM
same,LC50,OVCAR-4 [3],> 100 µM
same,TGI,OVCAR-4 [3],> 100000 nM
same,GI50,HOP-62,3860 nM
same,TGI,HOP-62,> 100000 nM
same,CC50,HOP-62,> 100 µM
same,GI50,U-251,25.4 µM
same,LC50,U-251,> 100 µM
same,TGI,U-251,> 100000 nM
same,growth at 1 µM,MCF7,53%
same,growth at 0.1 µM,SF-539 [4],97%
same,growth at 10 µM,ACHN [5],59%
same,growth at 1 µM,CCRF-CEM [6],72%
same,growth at 1 µM,OVCAR-4 [7],71%
same,growth at 10 µM,A498,38%
same,LC50,M14,> 100 µM
same,TGI,M14,> 100 µM
same,growth at 0.01 µM,IGROV-1,107%
same,growth at 0.01 µM,OVCAR-8 [8],103%
same,GI50,ACHN [9],76.6 µM
same,TGI,ACHN [9],> 100000 nM
same,CC50,ACHN [9],> 100 µM
same,Activity,CCRF-CEM [10],94%
same,growth at 10 µM,MDA-MB-468 [11],2.04%
same,growth at 10 µM,SW-620,22%
same,growth at 10 µM,OVCAR-3,52%
same,growth at 1 µM,MOLT-4,76%
same,LC50,SK-MEL-5,> 100 µM
same,TGI,SK-MEL-5,> 100000 nM
same,growth at 100 µM,OVCAR-8 [12],45%
Clc1cccc(Cl)c1Nc1nc2cccc(Cl)c2s1,GI50,COLO 205,1400 nM
same,TGI,COLO 205,2810 nM
same,CC50,COLO 205,5.67 µM
same,growth at 100 µM,MDA-MB-468 [1],-59%
same,growth at 0.1 µM,SNB-75,85%
same,growth at 10 µM,NCI/ADR-RES,-72%
same,growth at 1 µM,SF-539 [2],77%
same,GI50,HCT-15,1160 nM
same,LC50,HCT-15,5.69 µM
same,TGI,HCT-15,2570 nM
same,growth at 100 µM,SK-MEL-2,-44%
same,GI50,OVCAR-4 [3],708 nM
same,LC50,OVCAR-4 [3],5.05 µM
same,TGI,OVCAR-4 [3],2140 nM
same,GI50,HOP-62,1270 nM
same,TGI,HOP-62,2620 nM
same,CC50,HOP-62,5.38 µM
same,GI50,U-251,1.31 µM
same,TGI,U-251,2790 nM
same,growth at 1 µM,MCF7,46%
same,growth at 0.1 µM,SF-539 [4],100%
same,growth at 10 µM,ACHN [5],-99%
same,growth at 1 µM,CCRF-CEM [6],62%
same,growth at 1 µM,OVCAR-4 [7],44%
same,growth at 10 µM,A498,-53.6%
same,GI50,M14,1460 nM
same,LC50,M14,7.44 µM
same,TGI,M14,3.29 µM
same,growth at 0.01 µM,IGROV-1,114%
same,growth at 0.01 µM,OVCAR-8 [8],101%
same,GI50,ACHN [9],1.15 µM
same,TGI,ACHN [9],2380 nM
same,CC50,ACHN [9],4.92 µM
same,Activity,CCRF-CEM [10],96%
same,growth at 10 µM,MDA-MB-468 [11],-25.6%
same,growth at 10 µM,SW-620,-86%
same,growth at 10 µM,OVCAR-3,-96%
same,growth at 1 µM,MOLT-4,52%
same,GI50,SK-MEL-5,1000 nM
same,LC50,SK-MEL-5,4.93 µM
same,TGI,SK-MEL-5,2220 nM
same,growth at 100 µM,OVCAR-8 [12],-35%
